In the EternaBench riboswitch data:

System: MS2 coat protein
Assay: apparent Kd, MS2 coat protein; higher = weaker binding; RNA-MaP array; FMN 200 µM where present
How it was run: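 Each design was made on Illumina sequencing-chip clusters by stalled E. coli RNA polymerase and titrated with SNAP-549-labelled MS2 coat protein from 0.7 or 1.5 nM, doubling to 3 µM, in the absence and then the presence of constant ligand. The buffer was 100 mM Tris-HCl pH 7.5, 80 mM KCl, 4 mM MgCl2, BSA, DTT, yeast tRNA and Tween-20. The apparent Kd is the median of filtered per-cluster fits of binding curves, with green signal normalised to red-channel RNA signal and control-cluster median Fmax.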

[1] = designed as: OFF switch for flavin mononucleotide, no ligand
[2] = ligand present: flavin mononucleotide, designed as: OFF switch for flavin mononucleotide
[3] = designed as: ON switch for flavin mononucleotide, no ligand
[4] = ligand present: flavin mononucleotide, designed as: ON switch for flavin mononucleotide

AAGUAGGGAGGAUAUACAUAGAUACAGAUUCGUGUAGAACUACAUGAGGAUCACCCAUGUAGAAGGCCCUAAUA
apparent Kd [1]: 18.1 nM | apparent Kd [2]: 41.6 nM

AAGUAGUGAGGAUAUACAUGGAUAUACAUUCAUGUGGACCUACAUGAGGAUCACCCAUGUAGAAGGCACUAAUA
apparent Kd [1]: 33.8 nM | apparent Kd [2]: 28.6 nM

AAGUAUAGAGGAUAUACAUAGAUACAGAUUCAUGUAGAACUACAUGAGGAUCACCCAUGUAGAAGGCUAUACUA
apparent Kd [1]: 30.2 nM | apparent Kd [2]: 159 nM

AAGUCGCACCAGAAGGGUCAACCAAUAAAUUAGACAGGAUAUGGGCGAUAUGUAUGUCGCGACAUGAGGAUCACCCAUGUCCGG
apparent Kd [3]: 17.7 nM | apparent Kd [4]: 6.08 nM

AAGUCUGGACGAGGAUAUCAGUUGUAUCUAGCAUCAACAUGAGGAUCACCCAUGUUGCAAUAGGGUGAGAAGGCGUUUGGGCAA
apparent Kd [3]: 150 nM | apparent Kd [4]: 20.6 nM

AAGUUAGGGAGAGGAUAUUGACAUGAGGAUCACCCAUGUAUUUGGGAGUGUUUACUGAAUUCUUACGAGAAGGCUUACGAAAUU
apparent Kd [1]: 344 nM | apparent Kd [2]: 259 nM

AAUAAACACACAGGAUAUAGCAUCGUCGGUAUGAACUUAAAGACGACGAUGCUAGAAGGGUGAACACAUGAGGAUCACCCAUGU
apparent Kd [3]: 232 nM | apparent Kd [4]: 39.1 nM

AAUAAAUAUAAAUUUUAUUUGUCGUAGGAUAUGGGUGACAUGAGGAUCACCCAUGUUGCAGACGACCAGAAGGGCGGCGGAUAU
apparent Kd [3]: 117 nM | apparent Kd [4]: 23.2 nM

AAUAACAGAGGAUAUACUAUUUUAUGUGUUUGUUAUUUUGAACAUGAGGAUCACCCAUGUAGAAGGCUGAUUAA
apparent Kd [1]: 44.4 nM | apparent Kd [2]: 43.9 nM

AAUAACAGAGGAUAUACUGUUUUAUGUGUUUAUUGUUUUGAACAUGAGGAUCACCCAUGUAGAAGGCUGAAUAA
apparent Kd [1]: 22.6 nM | apparent Kd [2]: 23.2 nM

AAUAAGCUAGGAUAUACAUGAGGAUCACCCAUGUGAGGGCACGGCCGGCGCGUUUCCGGUAGAAGGAGUCAUAA
apparent Kd [1]: 34.5 nM | apparent Kd [2]: 25.2 nM

AAUAAGUGAGGAUAUACGUCUGGACCCGGGAGGGCUAUAUAACAUGAGGAUCACCCAUGUAGAAGGCACAAUAA
apparent Kd [1]: 13.9 nM | apparent Kd [2]: 15.9 nM

AAUAAUUAGUAAGGAUAUACUAGUGAUUAGCUUGUAGAAGGUACAGUCUUAUGUAUAAUAAAUUAACAUGAGGAUCACCCAUGU
apparent Kd [3]: 11.6 nM | apparent Kd [4]: 9.86 nM

AAUAAUUAUUAAGGAUAUGGGUUGAUAACAUGAGGAUCACCCAUGUUAAAUAAGCCGAGAGGCUACUAGAAGGAUAUAUAUAUU
apparent Kd [3]: 1050 nM | apparent Kd [4]: 435 nM

AAUACUACAGGAUAUACAUGGGUGAUCCUCAUGUCCCUUCUACAUGAGGAUCACCCAUGUAGAAGGGUAGUACA
apparent Kd [1]: 13.4 nM | apparent Kd [2]: 8.3 nM

AAUAGUAUUGUAGGAUAUGUUAUUUUCUAACAUGAGGAUCACCCAUGUAAUAUAGGGUUGUUUCUACAGAAGGACAAUUUAUUA
apparent Kd [3]: 509 nM | apparent Kd [4]: 387 nM

AAUAUAAAGCAGAAGGCCUUAUUACAUGAGGAUCACCCAUGUAAUCGUGGGAGGAUAUGCAUGAUACAACUACGUAUCGUAGCA
apparent Kd [3]: 9.33 nM | apparent Kd [4]: 5.19 nM

AAUAUAAGAGCUGGAAAUCUCAAAACAUGAGGAUCACCCAUGUAGGAUAUCAGCACGAUAAGUGCUGAGAAGGACAUCCAGCUC
apparent Kd [1]: 16 nM | apparent Kd [2]: 18.1 nM

AAUAUAAGAGCUGGUAAUCUCAAAACAUGAGGAUCACCCAUGUAGGAUAUCAGCACGAUAAGUGCUGAGAAGGACAUCCAGCUC
apparent Kd [1]: 14.3 nM | apparent Kd [2]: 16.7 nM

AAUAUAAGAGCUGGUCUCAAAAGAACAUGAGGAUCACCCAUGUAGGAUAUCAGCACGAUAAGUGCUGAGAAGGACAUCCAGCUC
apparent Kd [1]: 14.5 nM | apparent Kd [2]: 18.6 nM

AAUAUACAUGAGGAUCACCCAUGUUAGGUGGGACUAGGAUAUCAGAGUACAUUAUGAACAUGAGAAGGAGUCUCAG
apparent Kd [3]: 66.2 nM | apparent Kd [4]: 24.2 nM

AAUAUGAGCUGGUUUAAAUCCUAAACAUGAGGAUCACCCAUGUAGGAUAUCAGCACGAUAAGUGCUGAGAAGGACAUCCAGCUC
apparent Kd [1]: 15.1 nM | apparent Kd [2]: 15.2 nM

AAUAUGUUGCAGAAGGUUAUUUUUAUAACGAUCCAUGAGACAUGAGGAUCACCCAUGUAAUAGAUGAAGGAUAUGCAAUAUAUU
apparent Kd [1]: 6.21 nM | apparent Kd [2]: 5.84 nM

AAUCCACAUGAGGAUCACCCAUGUCAGGAUAUCGCGCGCGCGGUUUCGGUCGCGCGCGCGAGAAGGGACGGCUG
apparent Kd [1]: 28.8 nM | apparent Kd [2]: 51.7 nM

AAUGCGGCAGGAUAUACAUGAGGAUCACCCAUGUAGAUCAGAUAUAUGGUCGAGCCAUGUAGAAGGGCCGCAAA
apparent Kd [1]: 30.8 nM | apparent Kd [2]: 110 nM

AAUGGCUAGCGCUCUGGAACUGCACAGGAUAUGAAGAGCUACAUGAGGAUCACCCAUGUUUAAAAUCAGAAGGGUGAGUAUCAG
apparent Kd [3]: 166 nM | apparent Kd [4]: 16.2 nM

AAUGGGCAGCAGAAGGCAUGUCAACGGACAUGAGGAUCACCCAUGUAGUAUAGCCGAAAGGCACAUGAGGAUAUGCUGCCCUAA
apparent Kd [3]: 19.4 nM | apparent Kd [4]: 5.14 nM
